From ChEMBL document CHEMBL1147467, “Design and synthesis of oxadiazolidinediones as inhibitors of plasminogen activator inhibitor-1” (Bioorg Med Chem Lett, 2004) come the findings set out here.

Structures are written as SMILES.

One assay deals with T1, Plasminogen activator inhibitor 1 (Homo sapiens, UniProt P05121). The assay is described as follows: In vitro concentration required for inhibition of tissue type plasminogen activator by plasminogen activator inhibitor-1 at concentration 25 um. The method, boiled down: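 Recombinant human PAI-1 (140 nM) preincubated 1 h at room temperature with compound (1-100 µM final, ≤0.2% DMSO) in pH 6.6 buffer. Recombinant human tPA (70 nM; PAI-1:tPA 2:1) then added for 30 min, followed by the chromogenic tPA substrate Spectrozyme-tPA, with A405 read at 0 and 60 min.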
Target sequence in this assay (P05121 whole entry): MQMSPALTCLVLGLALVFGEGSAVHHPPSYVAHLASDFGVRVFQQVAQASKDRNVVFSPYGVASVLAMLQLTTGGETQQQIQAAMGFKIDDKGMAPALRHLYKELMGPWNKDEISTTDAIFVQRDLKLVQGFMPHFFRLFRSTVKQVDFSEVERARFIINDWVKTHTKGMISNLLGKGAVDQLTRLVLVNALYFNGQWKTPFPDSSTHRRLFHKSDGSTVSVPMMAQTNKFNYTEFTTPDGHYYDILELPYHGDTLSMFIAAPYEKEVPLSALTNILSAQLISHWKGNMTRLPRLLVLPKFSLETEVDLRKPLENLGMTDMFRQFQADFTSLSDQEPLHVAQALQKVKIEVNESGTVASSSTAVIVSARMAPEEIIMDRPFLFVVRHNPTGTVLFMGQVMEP
With `C/C(=C\Cn1oc(=O)[nH]c1=O)c1cccc(COc2cc(C(F)(F)F)cc(C(F)(F)F)c2)c1`, the IC50 was 5.29 µM.

Compound `O=c1[nH]c(=O)n(C/C=C/c2cc(OCc3ccc(Cl)c(Cl)c3)ccc2Cl)o1` registered an IC50 of 3.8 µM.

Compound `C/C(=C/Cn1oc(=O)[nH]c1=O)c1cccc(COc2cc(C(F)(F)F)cc(C(F)(F)F)c2)c1` had a half-inhibitory concentration (IC50) of 7.2 µM.

With `C/C(=C\Cn1oc(=O)[nH]c1=O)c1cccc(OCc2cc(C(F)(F)F)cc(C(F)(F)F)c2)c1`, the IC50 amounted to 9.4 µM. This IC50 and that of the compound before are within 1.5-fold of each other.

As for `O=c1[nH]c(=O)n(C/C=C/c2cc(OCc3ccc(C(F)(F)F)cc3)cc(OCc3ccc(C(F)(F)F)cc3)c2)o1`, the 50% inhibitory concentration (IC50) is 2.5 µM.

As for `C/C(=C\Cn1oc(=O)[nH]c1=O)c1cccc(OCc2ccccc2-c2ccccc2)c1`, the half-maximal inhibitory concentration (IC50) is 2.3 µM.

Compound `O=c1[nH]c(=O)n(C/C=C/c2cc(OCc3ccc(Cl)cc3)cc(OCc3ccc(Cl)cc3)c2)o1` registered an IC50 of 2.1 µM.

`C/C(=C\Cn1oc(=O)[nH]c1=O)c1cccc(OCc2ccccn2)c1` yielded a half-maximal inhibitory concentration (IC50) of 24 µM.

In the case of `COc1cc(/C=C/Cn2oc(=O)[nH]c2=O)ccc1OCc1ccc(Cl)c(Cl)c1`, the IC50 came to 3.22 µM.

For the next assay, the target named is T1, Plasminogen activator inhibitor 1. The assay can be described thus: Inhibitory activity against plasminogen activator inhibitor-1.
`CCCCC(CCn1oc(=O)[nH]c1=O)c1cccc(Oc2cccc(C)c2)c1` (centres undefined) registered a 50% inhibitory concentration (IC50) of 2.2 µM. That is a single-digit micromolar value.

As to `CC(/C=C/c1ccc(OCc2cccc(C(F)(F)F)c2)cc1)n1oc(=O)[nH]c1=O` (centres undefined), the half-inhibitory concentration (IC50) was found to be 5.8 µM.

As to `O=c1[nH]c(=O)n(C(CCc2ccc(OCc3cccc(Cl)c3)cc2)c2ccccc2)o1` (centres undefined), the 50% inhibitory concentration (IC50) was determined as 0.68 µM.

`O=c1[nH]c(=O)n(C(CCc2ccc(OCc3cc(C(F)(F)F)cc(C(F)(F)F)c3)cc2)c2ccccc2)o1` (centres undefined) yielded a half-maximal inhibitory concentration (IC50) of 0.39 µM. This IC50 is about 1.7-fold lower than that of the compound before.

`CC/C(=C\Cn1oc(=O)[nH]c1=O)c1ccc(OCc2cc(C(F)(F)F)cc(C(F)(F)F)c2)cc1` yielded an IC50 of 9 µM.

Compound `O=c1[nH]c(=O)n(C/C=C/c2ccc(OCc3cc(C(F)(F)F)cc(C(F)(F)F)c3)cc2)o1` registered a half-maximal inhibitory concentration (IC50) of 14.9 µM.

Compound `CCCC/C(=C\Cn1oc(=O)[nH]c1=O)c1cccc(Oc2cc(Cl)cc(Cl)c2)c1` registered an IC50 of 1.9 µM.

In turn, `CC(/C=C/c1ccc(OCc2ccc(Cl)c(Cl)c2)cc1)n1oc(=O)[nH]c1=O` (centres undefined) gave an IC50 of 6.1 µM. Against the preceding compound, the IC50 is about 3.2-fold higher.

The target is the same in the next assay. The assay can be described thus: In vitro inhibition of plasminogen activator inhibitor-1 at concentration 25 um.
Target sequence in this assay (P05121 whole entry, looked up): as the sequence (P05121 whole entry) above
`C/C(=C\Cn1oc(=O)[nH]c1=O)c1cccc(OCc2cccc(C)c2)c1` gave an inhibition of 37%.

Regarding `C/C(=C\Cn1oc(=O)[nH]c1=O)c1cccc(OCc2ccccc2)c1`, the inhibition stood at 24%.
